# Assay results as given in ChEMBL document CHEMBL1156597, “Structure-activity relationship of kahalalide F synthetic analogues” (J Med Chem, 2008).
# Legend:
# [1] = test system: HT-29; assay: Cytotoxicity against human HT29 cells after 48 hrs by SRB assay; format: functional, cell-based; settings: Homo sapiens, HT-29, 48 h; for CC50: read-out: LC50 (the source's name)
# Procedure, shortened: (§1)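 Cells grown in RPMI 1640 with 10% FBS and penicillin/streptomycin at 37 °C and 5% CO₂, trypsinized, then seeded at 5 × 10³/well. After 18 h drug-free attachment, samples in DMSO/EtOH/PBS (0.5:0.5:99) were added for 48 h continuous exposure. Cells were fixed with cold TCA (1 h, 4 °C) and stained with SRB (10 min). Tris-solubilized stain read at 490 nm. Triplicate wells, mean ± SD; GI₅₀ derived.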
# [2] = Cytotoxicity against human IGROV cells after 48 hrs by SRB assay; format: functional; settings: for CC50: read-out: LC50 (the source's name); procedure, shortened: as §1
# [3] = test system: SK-MEL-28; assay: Cytotoxicity against human SK-MEL-28 cells after 48 hrs by SRB assay; format: functional, cell-based; settings: Homo sapiens, SK-MEL-28, 48 h; for CC50: read-out: LC50 (the source's name); procedure, shortened: as §1
# [4] = test system: A549; assay: Cytotoxicity against human A549 cells after 48 hrs by SRB assay; format: functional, cell-based; settings: Homo sapiens, A549, 48 h; procedure, shortened: as §1
# [5] = test system: PANC-1; assay: Cytotoxicity against human PANC1 cells after 48 hrs by SRB assay; format: functional; settings: PANC-1, 48 h; for CC50: read-out: LC50 (the source's name); procedure, shortened: as §1
# [6] = test system: SK-BR-3; assay: Cytotoxicity against human SKBR3 cells after 48 hrs by SRB assay; format: functional; settings: SK-BR-3, 48 h; for GI50: read-out: GI50; for CC50: read-out: LC50 (the source's name); procedure, shortened: as §1
# [7] = test system: HeLa; assay: Cytotoxicity against human HeLa cells after 48 hrs by SRB assay; format: functional; settings: for CC50: read-out: LC50 (the source's name); procedure, shortened: as §1
# [8] = Cytotoxicity against human IGROV-ET cells after 48 hrs by SRB assay; format: functional; settings: for CC50: read-out: LC50 (the source's name); procedure, shortened: as §1
# [9] = test system: LoVo; assay: Cytotoxicity against human LoVo cells after 48 hrs by SRB assay; format: functional; settings: for CC50: read-out: LC50 (the source's name)
# [10] = test system: K562; assay: Cytotoxicity against human K562 cells after 48 hrs by SRB assay; format: functional; settings: K562, 48 h; for CC50: read-out: LC50 (the source's name); procedure, shortened: as §1
# [11] = Cytotoxicity against human HeLa-APL cells after 48 hrs by SRB assay; format: functional; procedure, shortened: as §1
# [12] = test system: LNCaP; assay: Cytotoxicity against human LNcaP cells after 48 hrs by SRB assay; format: functional; settings: for CC50: read-out: LC50 (the source's name); procedure, shortened: as §1
# [13] = test system: DU-145; assay: Cytotoxicity against human DU145 cells after 48 hrs by SRB assay; format: functional, cell-based; settings: Homo sapiens, DU-145, 48 h; for CC50: read-out: LC50 (the source's name); procedure, shortened: as §1
SMILES,CC50 [1],CC50 [2],CC50 [3],LC50 [4],GI50 ([4]; read-out: GI50),CC50 [5],CC50 [6],CC50 [7],CC50 [8],GI50 [9],TGI [9],CC50 [9],GI50 [10],TGI [10],CC50 [10],LC50 (concentration giving 50% net cell kill) [11],GI50 [12],TGI [12],CC50 [12],CC50 [13],also measured
C/C=C1\NC(=O)[C@H](Cc2ccccc2)NC(=O)[C@@H](C(C)C)NC(=O)[C@@H]([C@H](C)CC)NC(=O)[C@H](NC(=O)[C@H](NC(=O)[C@H](CCCN)NC(=O)[C@H]2CCCN2C(=O)[C@H](NC(=O)[C@H](Cc2ccccc2)NC(=O)[C@@H](NC(=O)[C@H](NC(=O)CCCC(C)C)C(C)C)[C@@H](C)O)C(C)C)[C@H](C)CC)[C@H](C)OC(=O)[C@H](C(C)C)NC1=O,0.0695 µM,0.343 µM,0.76 µM,0.96 µM,0.722 µM,2.45 µM,0.26 µM,0.607 µM,0.262 µM,0.29 µM,0.31 µM,0.333 µM,1.74 µM,1.56 µM,1.38 µM,0.768 µM,0.857 µM,0.941 µM,1.03 µM,0.785 µM,GI50 [2]: 0.25 µM; GI50 ([2]; read-out: GI50): 0.337 µM; GI50 [3]: 0.739 µM; GI50 ([3]; read-out: GI50): 0.73 µM; GI50 [4]: 0.875 µM; GI50 [5]: 2.54 µM; TGI [5]: 3.53 µM; TGI [6]: 0.323 µM; GI50 [6]: 0.325 µM; GI50 [7]: 0.432 µM; TGI [7]: 0.542 µM; GI50 [8]: 0.184 µM; GI50 ([8]; read-out: GI50): 0.194 µM; GI50 [11]: 0.816 µM; TGI [11]: 0.795 µM; GI50 [13]: 0.752 µM; GI50 ([13]; read-out: GI50): 0.612 µM
C/C=C1\NC(=O)[C@H](Cc2ccccc2)NC(=O)[C@@H](C(C)C)NC(=O)[C@@H]([C@H](C)CC)NC(=O)[C@H](NC(=O)[C@H](NC(=O)[C@H](CCCN)NC(=O)[C@H]2CCCN2C(=O)[C@H](NC(=O)CNC(=O)[C@@H](NC(=O)[C@H](NC(=O)CCCC(C)C)C(C)C)[C@@H](C)O)C(C)C)[C@H](C)CC)[C@H](C)OC(=O)[C@H](C(C)C)NC1=O,0.911 µM,0.649 µM,1.48 µM,1.96 µM,–,2.6 µM,2.85 µM,1.07 µM,0.722 µM,10.7 µM,9.72 µM,4.92 µM,2.57 µM,3.12 µM,2.5 µM,1.36 µM,3.05 µM,3.32 µM,1.58 µM,1.7 µM,–
C/C=C1\NC(=O)[C@H](Cc2ccccc2)NC(=O)[C@@H](C(C)C)NC(=O)[C@@H]([C@H](C)CC)NC(=O)[C@H](NC(=O)[C@H](NC(=O)[C@H](CCCN)NC(=O)[C@H]2CCCN2C(=O)[C@H](NC(=O)[C@@H](NC(=O)[C@@H](NC(=O)[C@H](NC(=O)CCCCCCCCCCCCCCCCCCC)C(C)C)[C@@H](C)O)C(C)C)C(C)C)[C@H](C)CC)[C@H](C)OC(=O)[C@H](C(C)C)NC1=O,0.877 µM,1.23 µM,0.432 µM,0.383 µM,1.88 µM,0.423 µM,0.865 µM,0.477 µM,1.21 µM,–,–,0.96 µM,–,–,0.91 µM,2.03 µM,–,–,0.296 µM,2.03 µM,GI50 [3]: 0.905 µM; GI50 ([3]; read-out: GI50): 1.89 µM; GI50 [4]: 0.85 µM
C/C=C1\NC(=O)[C@H](Cc2ccccc2)NC(=O)[C@@H](C(C)C)NC(=O)[C@@H]([C@H](C)CC)NC(=O)[C@H](NC(=O)[C@H](NC(=O)[C@H](CCCN)NC(=O)[C@H]2CCCN2C(=O)[C@H](NC(=O)[C@H](NC(=O)[C@@H](NC(=O)[C@H](NC(=O)CCCC(C)C)C(C)C)[C@@H](C)O)C(C)C)C(C)C)[C@H](C)CC)[C@H](C)OC(=O)[C@H](C(C)C)NC1=O,0.886 µM,0.631 µM,1.44 µM,1.91 µM,5.09 µM,2.53 µM,2.31 µM,1.04 µM,0.702 µM,3.31 µM,3.21 µM,3.11 µM,4.29 µM,4.83 µM,2.43 µM,1.32 µM,2.44 µM,3.23 µM,1.54 µM,1.65 µM,GI50 [1]: 4.84 µM; TGI [1]: 3.93 µM; TGI [4]: 4.23 µM; GI50 [5]: 4.43 µM; TGI [5]: 4.92 µM; TGI [6]: 3.23 µM; GI50 [6]: 3.69 µM; GI50 [11]: 3.4 µM; TGI [11]: 3.04 µM; TGI [13]: 3.8 µM; GI50 ([13]; read-out: GI50): 3.13 µM
